Screening data: PubChem, Johns Hopkins Ion Channel Center
Sampled rows, rich in hits. Any-hit rate of the full collection: about 2.9%.
Kir21 inh: inhibitors of mouse Kir2.1 inward-rectifier potassium channel. HEK293-Kir2.1, FluxOR thallium flux fluorescence; hits give low values. B-score at 10 µM. 310,000 tested, 0.85% active;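 active means fluorescence ratio B-score at or below minus 3 SD of library scores, with starting-brightness B-score within 2 SD, cut at about -4.2 in these data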;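 further: channel flux triggered by added potassium and thallium sulfate stimulus; B-score of peak minus minimum fluorescence over baseline after thallium stimulus; more negative B-score means stronger Kir2.1 block with less thallium influx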
TRPC4 block: inhibitors of mouse TRPC4 channel, primary screen, Fluo4 calcium, HEK293 TRPC4beta/mu-opioid cells | Short transient receptor potential channel 4 (Mus musculus), Q9QUQ5 | DAMGO-evoked Fluo4 calcium flux; hits give low values | B-score at 10 µM | 300,000 tested, 0.39% active | AID 2247, 2010;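 active means B-score over 3 SD under the library average, no early fluorescence shift, positive overall ratio signal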
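test system = HEK293 cells with stable TRPC4beta plus mu-opioid receptor expression | detection = Fluo4 Ca2+ flux fluorescence | read-out = integrated fluorescence ratio relative to baseline, converted to per-well B score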
TRPC4 agonist: activators of mouse TRPC4 channel, primary screen, Fluo4 calcium, HEK293 TRPC4beta/mu-opioid cells. Short transient receptor potential channel 4 (Mus musculus), Q9QUQ5. Fluo4 calcium fluorescence; hits give high values. B-score at 10 µM. 310,000 tested, 0.49% active. AID 2237, 2010;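 active means B-score above 5 SD of library B-scores, and initial fluorescence ratio not above library mean plus 5 SD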;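 further: positive B-score marks a calcium rise read as TRPC4 activation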
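Material: TRPC4beta and mu-opioid receptor HEK293 stable cells | Incubation: 45 min room-temperature Fluo4 loading, 110 s read | Detection: Kinetic Fluo4 calcium fluorescence | Measure: Integrated baseline-normalised fluorescence ratio, converted to per-well B score | Benchmarks: Low control buffer alone, high control maximal DAMGO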
TRPC6 act: mouse TRPC6 channel activators, primary screen, cell-based, HEK293, membrane potential dye; Short transient receptor potential channel 6 (Mus musculus), Q61143; HEK293-TRPC6 membrane potential dye fluorescence; hits give high values; B-score at 10 µM; 310,000 tested, 0.13% active;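 active means B-score of the integrated fluorescence ratio above library mean plus 3 SD, and starting fluorescence ratio within library mean plus 5 SD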;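 further: higher score means more depolarization so channel activation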
Target sequence (Q61143 whole entry, looked up): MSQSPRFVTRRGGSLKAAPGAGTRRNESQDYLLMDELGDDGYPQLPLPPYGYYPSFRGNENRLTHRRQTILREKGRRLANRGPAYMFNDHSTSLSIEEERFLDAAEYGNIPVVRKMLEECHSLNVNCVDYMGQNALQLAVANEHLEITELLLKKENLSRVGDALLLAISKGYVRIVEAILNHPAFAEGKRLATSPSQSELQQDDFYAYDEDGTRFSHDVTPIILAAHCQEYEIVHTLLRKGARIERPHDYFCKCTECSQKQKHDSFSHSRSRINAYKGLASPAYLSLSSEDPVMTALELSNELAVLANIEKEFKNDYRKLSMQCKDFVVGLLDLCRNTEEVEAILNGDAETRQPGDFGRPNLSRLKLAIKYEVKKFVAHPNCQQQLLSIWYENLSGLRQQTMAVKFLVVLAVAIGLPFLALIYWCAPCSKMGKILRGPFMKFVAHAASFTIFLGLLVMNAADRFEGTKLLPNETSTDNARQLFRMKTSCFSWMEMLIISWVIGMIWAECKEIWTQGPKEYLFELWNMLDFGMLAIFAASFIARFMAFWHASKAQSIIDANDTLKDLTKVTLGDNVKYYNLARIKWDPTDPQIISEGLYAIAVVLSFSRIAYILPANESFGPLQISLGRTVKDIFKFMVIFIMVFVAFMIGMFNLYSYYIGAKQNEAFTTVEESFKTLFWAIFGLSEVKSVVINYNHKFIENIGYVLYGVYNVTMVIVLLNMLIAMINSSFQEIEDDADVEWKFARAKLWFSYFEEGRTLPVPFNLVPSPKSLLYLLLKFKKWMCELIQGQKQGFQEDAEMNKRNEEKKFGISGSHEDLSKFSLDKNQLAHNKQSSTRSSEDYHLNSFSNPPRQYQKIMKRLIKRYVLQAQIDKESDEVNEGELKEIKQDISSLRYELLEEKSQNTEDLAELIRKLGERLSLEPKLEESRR
TRPC6 inhibitor: mouse TRPC6 channel inhibitors, primary screen, cell-based, HEK293, membrane potential dye; Short transient receptor potential channel 6 (Mus musculus), Q61143; ACh-evoked depolarization; hits give low values; B-score at 10 µM; 310,000 tested, 1.1% active; AID 2553, 2010;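 active means B-score under library mean minus 3 SD, initial fluorescence not abnormally high, positive integrated signal ratio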;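 further: B-score derived from integrated fluorescence ratio over the kinetic read; more negative B-score means stronger inhibition of depolarization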
TRPC4 potent: positive allosteric modulators of TRPC4, primary screen, cell-based, mouse TRPC4beta, HEK293 mu-opioid, Fluo-4 calcium; Short transient receptor potential channel 4 (Mus musculus), Q9QUQ5; DAMGO EC20, Fluo-4 Ca2+ flux; hits give high values; B-score at 10 µM; 310,000 tested, 0.42% active; AID 2227, 2009;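 active means B-score of calcium response area above 5 SD of library B-scores, with initial fluorescence ratio within 5 SD of library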;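 further: B-score of integrated fluorescence ratio over time as area under calcium response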
* = called active by the depositor; i = inactive; ! = a repeat was not active.

SMILES | Kir21 inh | TRPC4 block | TRPC4 agonist | TRPC6 act | TRPC6 inhibitor | TRPC4 potent
CN1CCN(c2ccc(C(F)(F)F)cc2NC(=O)Nc2ccccc2)CC1 | 0.84 | i | 105* | i | i | 17*
Cc1oc(-c2ccc3c(c2)OCCO3)cc1C(=O)NC(Cc1ccccc1)C(=O)O (stereo not given) | -1.25 | i | i | i | i | i
COc1cccc(OCc2cc(C(=O)N(C)Cc3nc4ccccc4[nH]3)no2)c1 | -0.13 | i | i | i | i | i
COc1ccc(-n2cccc2/C=C/[N+](=O)[O-])cc1 | -4.76* | i | i | i | i | i
CCn1c(N2CCN(S(=O)(=O)c3ccc(F)cc3)CC2)nc2ccccc21 | -0.03 | i | i | i | i | i
Cc1ccc2[nH]c(C)c(CCN(Cc3cccnc3)C(=S)NC(C)(C)C)c2c1 | -1.45 | i | i | i | i | 16*
O=C(Cc1cc(=O)[nH][nH]1)N/N=C/c1c(Cl)cccc1Cl | -4.29*! | i | i | i | i | i
O=C(Nc1cccc(C(F)(F)F)c1)c1cccc(NS(=O)(=O)c2ccc(O)c(C(=O)O)c2)c1 | 2.91 | i | i | i | i | 22*
CCN(CC)CCN1C(=O)C(O)=C(C(=O)c2cc3cccc(OC)c3o2)C1c1cccs1 (stereo not given) | 0.75 | i | i | i | i | i
CCn1nccc1C(=O)Nc1ccc(Cl)cn1 | 1.81 | i | i | i | i | i
COC(=O)c1sc(-c2ccc(C(C)(C)C)cc2)cc1NC(=O)CSCC(=O)O | 0.82 | -6* | i | i | i | i
N#CC1=C(N)OC2=C(CN(Cc3ccccc3)C/C2=C\c2cccnc2)C1c1cccnc1 (stereo not given) | 2.15 | i | i | i | i | i
CC(=O)Nc1cccc(C(=O)/C=C/c2ccc(C)cc2)c1 | -0.97 | i | i | i | i | i
COc1ccc(N2CCN(C(=O)CNS(=O)(=O)c3ccc(C)cc3)CC2)cc1 | 1.59 | i | i | i | i | i
CCC(C(=O)OC(C)C(=O)Nc1ccc(Cl)cn1)c1ccccc1 (stereo not given) | -5.77* | i | i | i | i | i
CC(Oc1ccc(Cl)cc1)C(=O)N1CCCc2ccccc21 (stereo not given) | -5.69* | i | i | i | i | i
O=C(NNC(=S)NC(=O)c1ccco1)c1ccc(F)cc1 | -0.18 | i | 67* | i | i | i
Cc1ccc(OCC(=O)NCCCNC(=O)c2cccnc2)cc1 | -0.6 | i | i | i | i | i
COc1ccc(C(=O)NCc2nnc(SCC(=O)NCc3ccco3)o2)cc1OC | 0.23 | i | i | i | i | i
c1ccc(N2CCN(Cc3nc4ccccc4[nH]3)CC2)nc1 | -0.81 | i | i | i | i | i
Cc1ccc(C)c2[nH]c(=O)c(C(c3nnnn3C3CCCC3)N3CCOCC3)cc12 (stereo not given) | -1.76 | i | i | i | i | 23*
N#CCn1c(CCl)nc2ccccc2c1=O | -0.86 | i | i | i | i | i
COc1ccc(NC(=O)CSc2nnc(Cc3ccccc3)c(=O)n2N)cc1OC | 0.07 | i | i | i | i | i
O=C(O)Cc1ccc(NS(=O)(=O)c2ccc3ccccc3c2)cc1 | -0.02 | i | i | i | i | i
COc1ccc(NC(=O)c2csc(Cc3ccc(Cl)cc3)n2)cc1 | -1.49 | i | i | i | i | i
SMILES | Kir21 inh | TRPC4 block | TRPC4 agonist | TRPC6 act | TRPC6 inhibitor | TRPC4 potent
O/N=C/c1ccccc1Oc1ccc(Cl)cc1 | -1.24 | -6* | i | i | i | i
CCN(CC)c1nc(OCCNC(=O)Nc2ccccc2)nc(N(CC)CC)n1 | -5.31* | i | i | i | i | i
CN(C)CCn1c(=S)[nH]c2ccccc2c1=O | 1.42 | i | i | i | i | 11*
CCn1c2ccccc2c2cc(NC(=O)CN3CCCC3)ccc21 | -3.54 | i | i | i | i | 28*
CC1CC(C)CN(CCC(=O)Nc2cccc(Cl)c2)C1 (stereo not given) | -0.29 | i | 60* | i | i | i
Cc1ccc(N(CC(=O)NC2CCCC2)C(=O)CNC(=O)c2cccs2)cc1F | -0.18 | -7* | i | i | i | i
CC1CCN(C(C)C(=O)Nc2ccccc2-c2ccccc2)CC1 (stereo not given) | -3.1 | -7* | i | i | i | i
CCN(CC)CCNCC(O)(c1ccc(Cl)cc1)c1ccc(Cl)cc1 | -5.56* | i | i | i | i | i
CSc1ccc(Cc2ccc(Cl)cc2Cl)nn1 | -1.43 | i | i | i | i | i
CCN1CCN(c2ccc(S(=O)(=O)N3CCCCC3)cc2NC(=O)Cc2ccc(Cl)c(Cl)c2)CC1 | -2.89 | i | 43* | i | i | i
COc1ccc2oc(C(=O)NCCN3CCOCC3)c(C)c2c1OC | 0.1 | i | i | i | i | i
CCn1c(C)nc2cc(C(=O)N/N=C/c3cccc(O)c3O)ccc21 | 0.34 | i | i | i | i | 77*
C[C@H](NC(=O)[C@H](Cc1ccccc1)n1c(=O)[nH]c2ccccc2c1=O)C(=O)N1CCC[C@H]1C(=O)O | -1.02 | i | i | i | i | i
COc1cc(OC)c(NS(=O)(=O)c2cc(Br)cnc2N)cc1Cl | -5.81* | i | i | i | i | i
COc1cc2c(cc1OC)C1(NCC2)C(=O)Nc2ccccc21 (stereo not given) | -0.75 | i | i | i | i | i
CCCc1nnc(NC(=O)CCC(=O)N2CCN(Cc3cc(F)ccc3OC)CC2)s1 | 0.68 | i | i | i | i | i
Cc1ccc(-n2nc(C(N)=O)nc2-c2ccccc2)cc1 | -1.59 | i | i | i | i | i
O=C(Nc1ccc(Cl)cc1)N1CCC(c2nc(-c3cccs3)no2)CC1 | -0.57 | i | 137* | i | i | i
O=C(NCc1ccco1)c1cnn2c1NC(c1ccc(Br)cc1)CC2C(F)(F)F (stereo not given) | 0.63 | i | i | i | i | 13*
CC(=O)c1cccc(NC(=O)NNC(=O)c2ccc(-c3ccccc3)cc2)c1 | -0.3 | i | i | i | i | i
CC(OCC(O)CN(C)CCOc1ccccc1)c1ccc(Cl)cc1 (stereo not given) | -5* | -6* | i | i | i | i
